Data published in ChEMBL document CHEMBL1127451, “Benzoselenazolinone derivatives designed to be glutathione peroxidase mimetics feature inhibition of cyclooxygenase/5-lipoxygenase pathways and anti-inflammatory activity” (1994).

What was measured:
Format in all cases: functional
Rattus norvegicus [1] = assay: Tested for acute anti-inflammatory activity of the antirat serum-induced edema in rats at dose of 0.1 mg/kg at time interval- 4 hr
In short: (§1)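 Oral dosing of fasted Wistar rats (200–240 g, six per group) with drug in 0.5 mL 2% gelatin; 1 h later 0.1 mL rabbit antirat serum given by subplantar injection into hind paw.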

Rattus norvegicus [2] = assay: Tested for acute anti-inflammatory activity of the antirat serum-induced edema in rats at dose of 10 mg/kg at time interval- 3h; in short: as §1
Rattus norvegicus [3] = assay: Tested for acute anti-inflammatory activity of carrageenan-induced foot edema in rats at dose of 0.1 mg/kg at time interval- 1 hr
In short: (§2)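 Fasted male-unspecified Wistar rats (200–240 g), groups of six, dosed orally with drug in 0.5 mL 2% gelatin; 1 h later 0.1 mL carrageenan (2% in […]) injected subplantar into hind paw. Paw volume by water plethysmometer at 0, 0.5, 1, 2, 3, 4 h; mean swelling versus vehicle-treated group expressed as percent inhibition.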

Rattus norvegicus [4] = assay: Tested for acute anti-inflammatory activity of the antirat serum-induced edema in rats at dose of 10 mg/kg at time interval- 4 hr; in short: as §1
Rattus norvegicus [5] = assay: Tested for acute anti-inflammatory activity of carrageenan-induced foot edema in rats at dose of 0.1 mg/kg at time interval- 4 hr; in short: as §2
Rattus norvegicus [6] = assay: Tested for acute anti-inflammatory activity of the antirat serum-induced edema in rats at dose of 0.1 mg/kg at time interval- 2 hr; in short: as §1
Rattus norvegicus [7] = assay: Tested for acute anti-inflammatory activity of the antirat serum-induced edema in rats at dose of 0.1 mg/kg at time interval- 0.5 hr; in short: as §1
Rattus norvegicus [8] = assay: Tested for acute anti-inflammatory activity of carrageenan-induced foot edema in rats at dose of 10 mg/kg at time interval- 4 hr; in short: as §2
Rattus norvegicus [9] = assay: Tested for acute anti-inflammatory activity of carrageenan-induced foot edema in rats at dose of 1 mg/kg at time interval- 1 hr; in short: as §2
Rattus norvegicus [10] = assay: Tested for acute anti-inflammatory activity of the antirat serum-induced edema in rats at dose of 1 mg/kg at time interval- 1 hr; in short: as §1
Rattus norvegicus [11] = assay: Tested for acute anti-inflammatory activity of carrageenan-induced foot edema in rats at dose of 1 mg/kg at time interval- 2 hr; in short: as §2
Rattus norvegicus [12] = assay: Tested for acute anti-inflammatory activity of the antirat serum-induced edema in rats at dose of 10 mg/kg at time interval- 2 hr; in short: as §1
Rattus norvegicus [13] = assay: Tested for acute anti-inflammatory activity of carrageenan-induced foot edema in rats at dose of 1 mg/kg at time interval- 4 hr; in short: as §2
Rattus norvegicus [14] = assay: Tested for acute anti-inflammatory activity of carrageenan-induced foot edema in rats at dose of 10 mg/kg at time interval- 1 hr; in short: as §2
Rattus norvegicus [15] = assay: Tested for acute anti-inflammatory activity of the antirat serum-induced edema in rats at dose of 0.1 mg/kg at time interval- 1 hr; in short: as §1
Rattus norvegicus [16] = assay: Tested for acute anti-inflammatory activity of carrageenan-induced foot edema in rats at dose of 10 mg/kg at time interval- 3h; in short: as §2
Rattus norvegicus [17] = assay: Tested for acute anti-inflammatory activity of the antirat serum-induced edema in rats at dose of 10 mg/kg at time interval- 0.5 hr; in short: as §1
Rattus norvegicus [18] = assay: Tested for acute anti-inflammatory activity of carrageenan-induced foot edema in rats at dose of 1 mg/kg at time interval- 0.5 hr; in short: as §2
Rattus norvegicus [19] = assay: Tested for acute anti-inflammatory activity of carrageenan-induced foot edema in rats at dose of 10 mg/kg at time interval- 0.5 hr; in short: as §2
Rattus norvegicus [20] = assay: Tested for acute anti-inflammatory activity of carrageenan-induced foot edema in rats at dose of 10 mg/kg at time interval- 2 hr; in short: as §2
Rattus norvegicus [21] = assay: Tested for acute anti-inflammatory activity of the antirat serum-induced edema in rats at dose of 0.1 mg/kg at time interval- 3h; in short: as §1
Rattus norvegicus [22] = assay: Tested for acute anti-inflammatory activity of the antirat serum-induced edema at dose of 1 mg/kg at time interval- 3h; in short: as §1
Rattus norvegicus [23] = assay: Tested for acute anti-inflammatory activity of the antirat serum-induced edema in rats at dose of 1 mg/kg at time interval- 0.5 hr; in short: as §1
Rattus norvegicus [24] = assay: Tested for acute anti-inflammatory activity of the antirat serum-induced edema in rats at dose of 1 mg/kg at time interval- 2 hr; in short: as §1
Rattus norvegicus [25] = assay: Tested for acute anti-inflammatory activity of carrageenan-induced foot edema in rats at dose of 1 mg/kg at time interval- 3h; in short: as §2
Rattus norvegicus [26] = assay: Tested for acute anti-inflammatory activity of carrageenan-induced foot edema in rats at dose of 0.1 mg/kg at time interval- 2 hr; in short: as §2
Rattus norvegicus [27] = assay: Tested for acute anti-inflammatory activity of carrageenan-induced foot edema in rats at dose of 0.1 mg/kg at time interval- 3h; in short: as §2
Rattus norvegicus [28] = assay: Tested for acute anti-inflammatory activity of the antirat serum-induced edema in rats at dose of 10 mg/kg at time interval- 1 hr; in short: as §1
Rattus norvegicus [29] = assay: Tested for acute anti-inflammatory activity of carrageenan-induced foot edema in rats at dose of 0.1 mg/kg at time interval- 0.5 hr; in short: as §2
Rattus norvegicus [30] = assay: Tested for acute anti-inflammatory activity of the antirat serum-induced edema in rats at dose of 1 mg/kg at time interval- 4 hr; in short: as §1

## COc1ccc2c(c1)c(CC(=O)O)c(C)n2C(=O)c1ccc(Cl)cc1 [INDOMETHACIN]
Rattus norvegicus [1]
  inhibition in vivo at 0.1 mg/kg: 16.9%
Rattus norvegicus [2]
  inhibition in vivo at 10 mg/kg: 25.5%
Rattus norvegicus [3]
  inhibition in vivo at 0.1 mg/kg: 11.3%
Rattus norvegicus [4]
  inhibition in vivo at 10 mg/kg: 24.5%
Rattus norvegicus [5]
  inhibition in vivo at 0.1 mg/kg: -1.7%
Rattus norvegicus [6]
  inhibition in vivo at 0.1 mg/kg: 4.4%
Rattus norvegicus [7]
  inhibition in vivo at 0.1 mg/kg: -28.3%
Rattus norvegicus [8]
  inhibition in vivo at 10 mg/kg: 65.2%
Rattus norvegicus [9]
  inhibition in vivo at 1 mg/kg: 41.8%
Rattus norvegicus [10]
  inhibition in vivo at 1 mg/kg: -3%
Rattus norvegicus [11]
  inhibition in vivo at 1 mg/kg: 40.2%
Rattus norvegicus [12]
  inhibition in vivo at 10 mg/kg: 22.5%
Rattus norvegicus [13]
  inhibition in vivo at 1 mg/kg: 29.5%
Rattus norvegicus [14]
  inhibition in vivo at 10 mg/kg: 26.2%
Rattus norvegicus [15]
  inhibition in vivo at 0.1 mg/kg: -7.9%
Rattus norvegicus [16]
  inhibition in vivo at 10 mg/kg: 68.7%
Rattus norvegicus [17]
  inhibition in vivo at 10 mg/kg: -21.2%
Rattus norvegicus [18]
  inhibition in vivo at 1 mg/kg: -22.2%
Rattus norvegicus [19]
  inhibition in vivo at 10 mg/kg: -57.1%
Rattus norvegicus [20]
  inhibition in vivo at 10 mg/kg: 55.5%
Rattus norvegicus [21]
  inhibition in vivo at 0.1 mg/kg: 4.4%
Rattus norvegicus [22]
  inhibition in vivo at 1 mg/kg: 1.6%
Rattus norvegicus [23]
  inhibition in vivo at 1 mg/kg: -8.1%
Rattus norvegicus [24]
  inhibition in vivo at 1 mg/kg: 10%
Rattus norvegicus [25]
  inhibition in vivo at 1 mg/kg: 40%
Rattus norvegicus [26]
  inhibition in vivo at 0.1 mg/kg: 1.7%
Rattus norvegicus [27]
  inhibition in vivo at 0.1 mg/kg: 4%
Rattus norvegicus [28]
  inhibition in vivo at 10 mg/kg: -1.5%
Rattus norvegicus [29]
  inhibition in vivo at 0.1 mg/kg: -124%
Rattus norvegicus [30]
  inhibition in vivo at 1 mg/kg: 7.5%
